# Source: ChEMBL document CHEMBL1127629, “Design and synthesis of RNA-specific groove-binding cations: implications for antiviral drug design” (J Med Chem, 1994)
# Legend:
# Assay type in all cases: nucleic-acid assay
# Nucleic Acid [1] = assay: Evaluated for thermal denaturation at pH 3.9 against poly(A)-poly(dt) synthetic DNA oligonucleotide
# Method in brief: (§1)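 Polymer (poly(A)·poly(U) or poly(dA)·poly(dT)) at 1.0×10^-4 M in MES buffer (0.01 M MES, 0.001 M EDTA, 0.1 M NaCl), pH set with NaOH to the listed value. Compound added to a final drug:polymer phosphate ratio of 0.3. Absorbance at 260 nm followed while heating at 0.5 °C/min in 1-cm cells. ΔTm is the Tm shift of the complex versus the free polymer.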
# Nucleic Acid [2] = assay: Evaluated for thermal denaturation at pH 6.3 against poly(A)-poly(U) synthetic RNA oligonucleotide; method in brief: as §1
# Nucleic Acid [3] = assay: Evaluated for thermal denaturation at pH 6.3 against poly(A)-poly(dt) synthetic DNA oligonucleotide; method in brief: as §1
# Nucleic Acid [4] = assay: Evaluated for thermal denaturation at pH 4.9 against poly(A)-poly(dt synthetic DNA oligonucleotide; method in brief: as §1
# Nucleic Acid [5] = assay: Evaluated for thermal denaturation at pH 3.9 against poly(A)-poly(U) synthetic RNA oligonucleotide; method in brief: as §1
# Nucleic Acid [6] = assay: Evaluated for thermal denaturation at pH 4.9 against poly(A)-poly(U) syntheticRNA oligonucleotide; method in brief: as §1
# Nucleic Acid [7] = assay: Thermal denaturation at pH 6.3 against poly(A)-poly(U) synthetic RNA oligonucleotide; method in brief: as §1
# Nucleic Acid [8] = assay: Thermal denaturation at pH 4.9 against poly(A)-poly(dt) synthetic DNA oligonucleotide; method in brief: as §1
SMILES,ΔTm (Nucleic Acid [1]),ΔTm (Nucleic Acid [2]),ΔTm (Nucleic Acid [3]),ΔTm (Nucleic Acid [4]),ΔTm (Nucleic Acid [5]),ΔTm (Nucleic Acid [6]),ΔTm (Nucleic Acid [7]),ΔTm (Nucleic Acid [8])
CN1CCN(CCCN2CCN(C)CC2)CC1,0,0,0,0,11,1.3,–,–
C1CCN(CCN2CCN(CCN3CCCCC3)CC2)CC1,–,0,0,0.2,–,0.3,–,–
C(CN1CCC(C2=NCCN2)CC1)CN1CCC(C2=NCCN2)CC1,6.1,18.1,6.1,5.6,28.7,24.5,–,–
C(CC1CCNCC1)CC1CCNCC1,–,0,0.1,0.7,–,1.2,–,–
C1CCN(C2CCN(CCN3CCN(CCN4CCC(N5CCCCC5)CC4)CC3)CC2)CC1,10.4,–,6.5,8.3,34.7,22.9,7.6,–
c1cc(CN2CCC(N3CCCCC3)CC2)cc(CN2CCC(N3CCCCC3)CC2)c1,–,8,3.3,–,–,–,–,–
c1cnc(N2CCN(Cc3ccc(CN4CCN(c5ncccn5)CC4)cc3)CC2)nc1,–,0,0,0,–,0,–,–
OCC1CCCN(CCCN2CCCC(CO)C2)C1 (centres undefined),–,0.4,0,0,–,0.9,–,–
N#CC1CCN(CCCN2CCC(C#N)CC2)CC1,–,0,0,0,–,0,–,–
c1cc(CN2CCN(Cc3ccc(CN4CCNCC4)cc3)CC2)ccc1CN1CCNCC1,12,0,2.3,5.1,29.3,15.7,–,–
C1CCN(C2CCN(CCCN3CCC(N4CCCCC4)CC3)CC2)CC1,4.1,9.8,3.3,4.5,22.2,20.7,–,–
c1cc(CN2CCC(N3CCCCC3)CC2)ccc1CN1CCC(N2CCCCC2)CC1,5.6,8.1,3.5,–,17.7,15.4,–,6.7
C1CCN(CCCN2CCCCC2)CC1,–,0,0,0,–,0,–,–
c1cnc(N2CCN(Cc3cccc(CN4CCN(c5ncccn5)CC4)c3)CC2)nc1,–,0,0,0,–,0,–,–
c1ccc(CN2CCN(CCCN3CCN(Cc4ccccc4)CC3)CC2)cc1,0.2,0,0,–,2.4,–,–,–
OC1CCN(Cc2ccc(CN3CCC(O)CC3)cc2)CC1,–,0,0,–,–,–,–,–
c1cc(CN2CCNCC2)ccc1CN1CCNCC1,–,0,0,–,–,–,–,–
c1cc(CN2CCC(C3=NCCN3)CC2)ccc1CN1CCC(C2=NCCN2)CC1,8.8,16.2,8.7,9.5,23.3,20.7,–,–
OCC1CCN(CCCN2CCC(CO)CC2)CC1,–,0.2,0,0.5,–,0.5,–,–
